Rin1 Abl inh – blocks binding of human Rin1 to Abl. TR-FRET Rin1/Abl binding, biochemical. inhibition, % at 7.35 µM. 0.4% of 360,000 active. AID 588664; in the data active = inhibition above about 5%, passing the limit was not always enough
ERAP1 HTS inh – blocks human ERAP1 aminopeptidase activity | Q9NZ08 | recombinant ERAP1, Leu-AMC fluorescence, 60 min | 0.15% of 340,000 active | AID 652197 | inhibition, % at 10.7 µM;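 active = mean replicate inhibition of at least 30%, or all replicates individually reaching that 30% level; inactive = mean below 30% and not every replicate reaching it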;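 also: 0% = neutral control wells and 100% = L-leucinethiol positive control wells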
CAL PDZ FP-1 – blocks peptide binding to human CAL PDZ domain; AID 504414; Q9HD26; inhibition, % at 20 µM; purified CAL PDZ, TMR-peptide fluorescence polarization, 1 h; 0.02% of 330,000 active;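 active = highest replicate inhibition of at least 40%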;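 also: plate controls were DMSO neutral control wells for no effect and unlabeled competitor peptide control wells for full effect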
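Assay system – tagged CAL PDZ protein CerCALP, purified · Timing – 1 h at RT · Compound – single point, 20 µM · Measured by – fluorescence polarization from S- and P-plane intensities, G-factor corrected · Evaluation – inhibition from polarization loss · Probe or stimulus – TMR reporter peptide T*-PRC34 · Buffer or medium – pH 7.4 phosphate-saline buffer, reducing agent, detergent, IgG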
PDI turbidity – blocks human protein disulfide isomerase activity; P07237; PDI insulin aggregation turbidity, A650, 90 min; inhibition, % at 10 µM; 0.052% of 350,000 active;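 active = mean inhibition across replicates of 30% or more, whatever share of single replicates reach that level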
ERp5 inh – inhibitors of human ERp5; inhibition, % at 9.99 µM; 0.05% of 350,000 active; ERp5 insulin aggregation, absorbance 650 nm, 90 min;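 active = mean replicate inhibition above about 25%, with every replicate also reaching it, limit read from the data, passing the limit was not always enough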
Target sequence (Q15084 whole entry, looked up): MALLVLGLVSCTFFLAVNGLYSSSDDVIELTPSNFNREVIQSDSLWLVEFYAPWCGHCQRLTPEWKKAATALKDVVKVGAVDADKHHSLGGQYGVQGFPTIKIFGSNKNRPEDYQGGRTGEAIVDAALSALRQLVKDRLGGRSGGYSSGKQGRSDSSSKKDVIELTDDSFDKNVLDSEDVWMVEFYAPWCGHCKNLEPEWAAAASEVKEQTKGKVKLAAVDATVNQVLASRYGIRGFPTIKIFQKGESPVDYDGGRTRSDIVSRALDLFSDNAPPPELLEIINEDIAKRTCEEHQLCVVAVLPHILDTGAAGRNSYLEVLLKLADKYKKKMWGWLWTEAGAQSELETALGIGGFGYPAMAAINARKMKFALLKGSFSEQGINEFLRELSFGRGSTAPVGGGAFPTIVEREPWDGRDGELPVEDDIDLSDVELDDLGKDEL
CAL PDZ FP-2 – inhibitors of human CAL PDZ peptide binding; 0.92% of 300,000 active; inhibition, % at 24.9 µM; purified CAL PDZ, TMR-peptide fluorescence polarization, 1 h; AID 602252;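 active = mean inhibition of at least 30% with at least half of replicates also reaching 30%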;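 also: 0% = DMSO neutral control and 100% = excess unlabeled competitor peptide PRC23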
* = called active by the depositor; / = no result given; + = active, no number. Sampled rows, rich in hits. Any-hit rate of the full collection: about 1.1%.

SMILES | Rin1 Abl inh | ERAP1 HTS inh | CAL PDZ FP-1 | PDI turbidity | ERp5 inh | CAL PDZ FP-2
CCOCCCn1c(=S)[nH]c2cc(C(=O)NC3CCCC(C)C3C)ccc2c1=O (centres undefined) | -1.1 | -0.1 | -0.6 | 0.7 | 2.9 | 62.3*
CCOC(=O)C1=C(C)NC(C)=C(C(=O)OCC)C1c1ccc(OC)cc1 | 2.3 | / | -0.6 | 0.5 | / | -2.8
Cc1ccc2c(c1)c1c3n2CCN(C(=O)CCl)C3CCC1 (centres undefined) | 0.3 | -0.1 | 0.2 | 58.7* | 2.6 | 0.5
C[C@@H]1CN([C@@H](C)CO)S(=O)(=O)c2ccc(C#C[C@@H](C)O)cc2O[C@H]1CN(C)C(=O)C1CC1 | / | 2.6 | / | / | 11.7 | /
Cc1nn2c(-c3ccc(F)cc3)ccnc2c1Cl | -1.2 | 0.0 | 0.7 | 1.9 | 2.2 | 60.5*
NC(=O)C[N+]1(CC#CC(O)(c2ccccc2)c2ccccc2)CCCC1 | 0.6 | 47.3* | -2.1 | -8.4 | 0.8 | 2.5
CC(=O)OCC1OC(n2ccc(=O)[nH]c2=O)C(O)C1O (centres undefined) | 0.9 | / | -0.4 | 8.4 | / | -2.7
CC1(C)CC2(CCCN(CC(O)(c3ccccc3)c3ccccc3)C2)CCO1 (centres undefined) | -4.3 | 6.0 | -0.4 | 1.6 | 3.2 | 86.3*
COc1ccc(S(=O)(=O)NCCC(=O)OCC(=O)c2ccc[nH]2)cc1[N+](=O)[O-] | 0.7 | -2.8 | -0.3 | -4.9 | 1.7 | 45.9*
O=C(NCc1nnc(SCC(=O)N2CCCCC2)o1)c1c(F)cccc1Cl | -0.8 | -3.3 | -1.3 | 9.0 | -2.0 | 78.1*
CO[C@H]1CN(C)C(=O)c2ccc(NS(C)(=O)=O)cc2OC[C@H](C)N(CC2CCOCC2)C[C@@H]1C | / | -1.8 | / | / | 6.4 | /
COc1ccc(CCC(=O)OCC(=O)c2ccc[nH]2)cc1OC | -2.0 | 6.4 | -1.4 | -4.7 | -2.9 | -5.0
CC1(C)Oc2ccc3ccc(=O)oc3c2-c2cnoc21 | -1.4 | 56.5* | 0.1 | / | 0.5 | -1.8
COc1ccc2c3c([nH]c2c1)[C@H](CO)N(Cc1ccccc1OC)CC31CN(C)C1 | / | 53.2* | / | / | 6.2 | /
COc1cccc(NC(=O)C[C@@H]2CC[C@H]3[C@@H](COc4ccc(NC(=O)c5ccccc5F)cc4C(=O)N3C)O2)c1 | / | 1.5 | / | / | -4.0 | /
CC(C)CCNC1c2ccccc2C(=O)N1Cc1ccccc1 (centres undefined) | -1.1 | -4.1 | / | -3.8 | 2.9 | 87.9*
Cc1ccc(C(=O)Nc2ccc(S(=O)(=O)NCc3ccco3)cc2)cc1 | -4.8 | / | -0.3 | -2.0 | / | /
N#Cc1cccc(S(=O)(=O)NCC(=O)NCCCc2ccccc2)c1 | 3.0 | -2.8 | 0.2 | -5.0 | 2.2 | /
CC1=C(C(=O)OCC2CCCO2)C(c2ccncc2)C2=C(CC(C)(C)CC2=O)N1 (centres undefined) | -2.3 | / | / | -0.1 | / | 40.3*
O=[N+]([O-])c1ccc(NN=Cc2ccccc2O)nc1 | -3.5 | 1.0 | 0.1 | 18.1 | 5.6 | 42.0*
CO[C@@H]1CN(C)C(=O)c2ccc(NC(=O)Nc3cccc(Cl)c3)cc2OC[C@@H](C)N(C(=O)Nc2c(C)noc2C)C[C@H]1C | / | -0.2 | / | / | -3.7 | /
CCCNC(=O)C[C@@H]1C[C@H]2c3cc(NC(=O)CC4CC4)ccc3O[C@H]2[C@H](CO)O1 | / | 1.6 | / | / | 61.6* | /
CCN1CC2=C(OC(N)=C(C#N)C2c2ccccc2)/C(=C\c2ccccc2)C1 (centres undefined) | 0.1 | / | / | 4.9 | / | -1.8
Cc1ccc(-c2cc(-c3c(C)nn(C)c(=O)c3N)[nH]n2)cc1 | -1.6 | 2.7 | 0.2 | -5.0 | 3.5 | 41.5*
CCCNC(=O)C[C@H]1CC[C@@H]2[C@@H](COc3ccc(NC(=O)NCC)cc3C(=O)N2C)O1 | / | -0.6 | / | / | 2.8 | /
SMILES | Rin1 Abl inh | ERAP1 HTS inh | CAL PDZ FP-1 | PDI turbidity | ERp5 inh | CAL PDZ FP-2
C[C@H](O)C#Cc1cnc2c(c1)C(=O)N([C@@H](C)CO)C[C@@H](C)[C@@H](CN(C)CC1CCOCC1)O2 | / | 0.3 | / | / | 1.9 | /
COc1ccc(NC(=O)CSc2nnc3n2CCCCC3)cc1 | 1.2 | 4.5 | -2.6 | 0.3 | 1.6 | -2.2
COC(=O)c1ccccc1NC(=O)CSc1nncn1C | -2.1 | 2.9 | -0.4 | 1.6 | -1.6 | 54.7*
CCN1CC2=C(OC(N)=C(C#N)C2c2cccs2)/C(=C/c2cccs2)C1 (centres undefined) | 0.2 | / | -0.3 | 0.6 | / | 43.4*
CCN=c1scc(C)n1/N=C/c1cc(Br)c(O)c(Br)c1 | -2.7 | 0.7 | 0.5 | -0.3 | -0.3 | /
COC(=O)N(C)C[C@H]1OCc2ccccc2-c2c(n(C)c3ccccc23)C(=O)N([C@H](C)CO)C[C@@H]1C | / | -1.7 | / | / | -8.8 | /
O=C(NCCc1ccccc1)c1ncn[nH]1 | 3.5 | / | -1.9 | 5.6 | / | -3.0
Cc1nn(C)c(=O)c(N)c1-c1cc(-c2ccc(Cl)c(Cl)c2)n[nH]1 | -2.1 | / | / | -6.0 | 2.1 | /
O=C(NCc1ccccc1)c1ncn[nH]1 | -0.8 | -0.6 | 0.2 | 1.1 | -5.0 | 111.8*
CC1(CNC(=O)C(=O)NCC2(C)CO2)CO1 (centres undefined) | 1.7 | -1.4 | 0.9 | 5.3 | 4.0 | 40.6*
CCSc1nnc(NC(=O)CN2C(=O)NC3(CCCC3)C2=O)s1 | 0.2 | 2.5 | 0.4 | -5.6 | 1.6 | 78.1*
COc1ccc(NC(=O)N2CC(=O)N3[C@H](CO)[C@@H](c4ccc(/C=C/c5ccccc5)cc4)[C@@H]3C2)cc1 | / | 0.6 | / | / | -5.9 | /
COc1ccccc1N(CC(=O)N1CCN(c2ccc(F)cc2)CC1)S(=O)(=O)c1ccc(C)cc1 | -1.1 | 1.8 | -1.5 | 11.0 | 2.6 | 54.6*
CC#CC[N+](C)(C)CCCCCCCC | -1.9 | / | -0.9 | 4.6 | 2.2 | /
O=C(CCc1c[nH]c2ccccc12)Nc1ccc(S(=O)(=O)Nc2ncccn2)cc1 | -0.2 | -8.2 | 0.3 | -5.3 | 6.0 | 32.6*
CN(C)CC(=O)N1[C@H](CO)[C@@H](c2ccccc2)C12CN(C(=O)c1ccccc1)C2 | / | -1.0 | / | / | -0.6 | /
O=[N+]([O-])c1ccc(NN=Cc2ccc(O)cc2O)nc1 | -0.4 | 2.3 | 3.3 | -8.7 | -5.4 | 47.8*
CC(C)NC(=O)N1C[C@H]2[C@@H](c3ccccc31)[C@@H](CO)N2Cc1ccc(Cl)cc1 | / | -0.8 | / | / | 1.2 | /
C[C@@H]1CCCCO[C@@H](CN(C)C(=O)Nc2ccc(F)cc2)[C@@H](C)CN([C@H](C)CO)C(=O)c2cc(NC(=O)CCCCCC(=O)Nc3ccccc3N)ccc2O1 | / | -1.7 | / | / | -4.8 | /
CC(=O)N(C)C[C@@H]1Oc2ncc(-c3ccccc3F)cc2C(=O)N([C@@H](C)CO)C[C@H]1C | / | -0.6 | / | / | 0.3 | /
c1ccc(-c2cc(N3CCOCC3)nc(-c3ccccc3)n2)cc1 | 4.8 | / | 0.5 | -2.5 | / | 1.6
Cc1nnsc1C(=O)NC1CCCc2c1cnn2-c1ccc(C(C)(C)C)cc1 (centres undefined) | 0.1 | 1.9 | -1.3 | -2.1 | 8.5 | 59.6*
O=C(NNC(=O)c1cccc(C(F)(F)F)c1)c1ccc(-n2cnnn2)cc1 | 1.3 | 0.8 | 0.0 | 17.3 | 3.5 | 92.2*
O=C(Nc1cccc(-n2cnnn2)c1)c1ccc(OC(F)(F)F)cc1 | 1.3 | -0.9 | -1.7 | 5.1 | 3.0 | 98.4*
Cc1sc2nc(SC3CCOC3=O)n(Cc3ccccc3)c(=O)c2c1C (centres undefined) | -2.2 | -2.2 | -4.0 | -9.6 | -4.5 | -1.2

Bioassay records as filed in PubChem BioAssay.
